Test results: ChEMBL document CHEMBL1275272, “Synthesis, characterization and antimicrobial activity of some disubstituted 1,3,4-oxadiazoles carrying 2-(aryloxymethyl)phenyl moiety” (2010)
Values after ≈ are worked out from the molar mass of the structure shown.

Tests used:
Format in all cases: functional
[1] = test system: Escherichia coli; assay: Antibacterial activity against Escherichia coli after 16 to 18 hrs by serial dilution method; settings: for MIC: Escherichia coli
In short: (§1)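 The test compound was dissolved in DMF and serially diluted. A standard drop of the prepared microbial culture was added to each dilution, and tubes were incubated at 37 °C for 16–18 h. MIC was taken as the highest dilution that stayed clear with no visible turbidity.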

[2] = test system: Pseudomonas aeruginosa; assay: Antibacterial activity against Pseudomonas aeruginosa after 16 to 18 hrs by serial dilution method; settings: for MIC: Pseudomonas aeruginosa; in short: as §1
[3] = test system: Staphylococcus aureus; assay: Antibacterial activity against Staphylococcus aureus after 16 to 18 hrs by serial dilution method; settings: for MIC: Staphylococcus aureus; in short: as §1
[4] = test system: Aspergillus flavus; assay: Antifungal activity against Aspergillus flavus after 16 to 18 hrs by serial dilution method; settings: for MIC: Aspergillus flavus; in short: as §1
[5] = test system: Trichophyton mentagrophytes; assay: Antifungal activity against Trichophyton mentagrophytes after 16 to 18 hrs by serial dilution method; settings: for MIC: Trichophyton mentagrophytes
[6] = test system: Talaromyces marneffei; assay: Antifungal activity against Penicillium marneffei after 16 to 18 hrs by serial dilution method; settings: for MIC: Talaromyces marneffei; in short: as §1
[7] = test system: Klebsiella pneumoniae; assay: Antibacterial activity against Klebsiella pneumoniae after 16 to 18 hrs by serial dilution method; settings: for MIC: Klebsiella pneumoniae
[8] = test system: Aspergillus fumigatus; assay: Antifungal activity against Aspergillus fumigatus after 16 to 18 hrs by serial dilution method; settings: for MIC: Aspergillus fumigatus

Row | SMILES | inhibition zone (IZ) [1] [mm] | MIC [1] [mg/L] | inhibition zone (IZ) [2] [mm] | MIC [2] [mg/L] | inhibition zone (IZ) [3] [mm] | MIC [3] [mg/L] | inhibition zone (IZ) [4] [mm] | MIC [4] [mg/L] | inhibition zone (IZ) [5] [mm] | MIC [5] [mg/L] | inhibition zone (IZ) [6] [mm] | MIC [6] [mg/L] | inhibition zone (IZ) [7] [mm] | MIC [7] [mg/L] | inhibition zone (IZ) [8] [mm] | MIC [8] [mg/L]
1 | Cc1ccccc1OCc1ccccc1-c1nn(CNc2ccc(Cl)cc2C(=O)C(F)(F)F)c(=S)o1 | <10 | 25 (≈ 46.8 µM) | <10 | 25 (≈ 46.8 µM) | <10 | 25 (≈ 46.8 µM) | <10 | 25 (≈ 46.8 µM) | <10 | 25 (≈ 46.8 µM) | <10 | 25 (≈ 46.8 µM) | <10 | 25 (≈ 46.8 µM) | <10 | 25 (≈ 46.8 µM)
2 | Cc1cccc(CSc2nnc(-c3ccccc3COc3cccc(C)c3)o2)c1 | 11 | 12.5 (≈ 31.1 µM) | 11 | 12.5 (≈ 31.1 µM) | 11 | 12.5 (≈ 31.1 µM) | 11 | 12.5 (≈ 31.1 µM) | 11 | 12.5 (≈ 31.1 µM) | 11 | 12.5 (≈ 31.1 µM) | 11 | 12.5 (≈ 31.1 µM) | 16 | 6.25 (≈ 15.5 µM)
3 | Cc1ccc(OCc2ccccc2-c2nnc(-c3cc(C)cc(C)c3)o2)cc1 | 11 | 12.5 (≈ 33.7 µM) | 11 | 12.5 (≈ 33.7 µM) | 11 | 12.5 (≈ 33.7 µM) | 11 | 12.5 (≈ 33.7 µM) | 11 | 12.5 (≈ 33.7 µM) | 11 | 12.5 (≈ 33.7 µM) | 11 | 12.5 (≈ 33.7 µM) | 11 | 12.5 (≈ 33.7 µM)
4 | CCSc1nnc(-c2ccccc2COc2cccc(C)c2)o1 | <10 | 25 (≈ 76.6 µM) | <10 | 25 (≈ 76.6 µM) | <10 | 25 (≈ 76.6 µM) | <10 | 25 (≈ 76.6 µM) | <10 | 25 (≈ 76.6 µM) | <10 | 25 (≈ 76.6 µM) | <10 | 25 (≈ 76.6 µM) | <10 | 25 (≈ 76.6 µM)
5 | Clc1ccc(OCc2ccccc2-c2nnc(-c3cccc4ncccc34)o2)cc1 | <10 | 25 (≈ 60.4 µM) | <10 | 25 (≈ 60.4 µM) | <10 | 25 (≈ 60.4 µM) | <10 | 25 (≈ 60.4 µM) | <10 | 25 (≈ 60.4 µM) | <10 | 25 (≈ 60.4 µM) | <10 | 25 (≈ 60.4 µM) | <10 | 25 (≈ 60.4 µM)
6 | Cc1ccccc1OCc1ccccc1-c1nnc(-c2ccccc2)o1 | <10 | 25 (≈ 73 µM) | <10 | 25 (≈ 73 µM) | <10 | 25 (≈ 73 µM) | <10 | 25 (≈ 73 µM) | <10 | 25 (≈ 73 µM) | <10 | 25 (≈ 73 µM) | <10 | 25 (≈ 73 µM) | <10 | 25 (≈ 73 µM)
7 | Cc1ccccc1OCc1ccccc1-c1nnc(-c2cccc(Br)c2)o1 | <10 | 25 (≈ 59.3 µM) | <10 | 25 (≈ 59.3 µM) | <10 | 25 (≈ 59.3 µM) | <10 | 25 (≈ 59.3 µM) | <10 | 25 (≈ 59.3 µM) | <10 | 25 (≈ 59.3 µM) | <10 | 25 (≈ 59.3 µM) | <10 | 25 (≈ 59.3 µM)
8 | O=C(c1cc(Cl)ccc1NCn1nc(-c2ccccc2COc2ccc(Cl)cc2)oc1=S)C(F)(F)F | <10 | 25 (≈ 45.1 µM) | <10 | 25 (≈ 45.1 µM) | <10 | 25 (≈ 45.1 µM) | <10 | 25 (≈ 45.1 µM) | <10 | 25 (≈ 45.1 µM) | <10 | 25 (≈ 45.1 µM) | <10 | 25 (≈ 45.1 µM) | <10 | 25 (≈ 45.1 µM)
9 | Cc1ccc(OCc2ccccc2-c2nnc(SCc3cccc(C)c3)o2)cc1 | 11 | 12.5 (≈ 31.1 µM) | 11 | 12.5 (≈ 31.1 µM) | 11 | 12.5 (≈ 31.1 µM) | 11 | 12.5 (≈ 31.1 µM) | 11 | 12.5 (≈ 31.1 µM) | 11 | 12.5 (≈ 31.1 µM) | 11 | 12.5 (≈ 31.1 µM) | 11 | 12.5 (≈ 31.1 µM)
10 | Cc1ccc(OCc2ccccc2-c2nnc(SCc3ccc(Cl)cc3Cl)o2)cc1 | 16 | 6.25 (≈ 13.7 µM) | 16 | 6.25 (≈ 13.7 µM) | 16 | 6.25 (≈ 13.7 µM) | 16 | 6.25 (≈ 13.7 µM) | 16 | 6.25 (≈ 13.7 µM) | 16 | 6.25 (≈ 13.7 µM) | 16 | 6.25 (≈ 13.7 µM) | 16 | 6.25 (≈ 13.7 µM)
11 | Cc1ccccc1OCc1ccccc1-c1nnc(SCc2ccccc2)o1 | <10 | 25 (≈ 64.4 µM) | <10 | 25 (≈ 64.4 µM) | <10 | 25 (≈ 64.4 µM) | <10 | 25 (≈ 64.4 µM) | <10 | 25 (≈ 64.4 µM) | <10 | 25 (≈ 64.4 µM) | <10 | 25 (≈ 64.4 µM) | <10 | 25 (≈ 64.4 µM)
12 | Cc1cccc(OCc2ccccc2-c2nn(CNc3cc(C)ccc3Cl)c(=S)o2)c1 | <10 | 25 (≈ 55.3 µM) | <10 | 25 (≈ 55.3 µM) | <10 | 25 (≈ 55.3 µM) | <10 | 25 (≈ 55.3 µM) | <10 | 25 (≈ 55.3 µM) | <10 | 25 (≈ 55.3 µM) | <10 | 25 (≈ 55.3 µM) | <10 | 25 (≈ 55.3 µM)
13 | CCSc1nnc(-c2ccccc2COc2ccc(Cl)cc2)o1 | <10 | 25 (≈ 72.1 µM) | <10 | 25 (≈ 72.1 µM) | <10 | 25 (≈ 72.1 µM) | <10 | 25 (≈ 72.1 µM) | <10 | 25 (≈ 72.1 µM) | <10 | 25 (≈ 72.1 µM) | <10 | 25 (≈ 72.1 µM) | <10 | 25 (≈ 72.1 µM)
14 | Cc1cccc(OCc2ccccc2-c2nnc(-c3cccc(Br)c3)o2)c1 | <10 | 25 (≈ 59.3 µM) | <10 | 25 (≈ 59.3 µM) | <10 | 25 (≈ 59.3 µM) | <10 | 25 (≈ 59.3 µM) | <10 | 25 (≈ 59.3 µM) | <10 | 25 (≈ 59.3 µM) | <10 | 25 (≈ 59.3 µM) | <10 | 25 (≈ 59.3 µM)
15 | Cc1ccc(OCc2ccccc2-c2nnc(-c3cccnc3Cl)o2)cc1 | 11 | 12.5 (≈ 33.1 µM) | 11 | 12.5 (≈ 33.1 µM) | 11 | 12.5 (≈ 33.1 µM) |  |  |  |  |  |  | 11 | 12.5 (≈ 33.1 µM) |  | 
16 | O=C(O)c1cn(C2CC2)c2cc(N3CCNCC3)c(F)cc2c1=O [CIPROFLOXACIN] |  |  | 25 |  | 30 |  |  |  |  |  |  |  | 22 | 1.56 (≈ 4.71 µM) |  | 
17 | Cc1cc(C2CCCCC2)n(O)c(=O)c1.NCCO [CICLOPIROX OLAMINE] |  |  |  |  |  |  | 25 | 3.12 | 27 | 3.12 | 20 | 6.25 |  |  | 25 | 6.25
18 | Cc1ccccc1OCc1ccccc1-c1nnc(-c2cccnc2Cl)o1 | 11 | 12.5 (≈ 33.1 µM) | 11 | 12.5 (≈ 33.1 µM) | 11 | 12.5 (≈ 33.1 µM) |  |  |  |  |  |  | 11 | 12.5 (≈ 33.1 µM) |  | 
19 | Cc1cccc(OCc2ccccc2-c2nnc(-c3cccnc3Cl)o2)c1 | 11 | 12.5 (≈ 33.1 µM) | 11 | 12.5 (≈ 33.1 µM) | 11 | 12.5 (≈ 33.1 µM) |  |  |  |  |  |  | 11 | 12.5 (≈ 33.1 µM) |  | 
20 | Clc1ccc(OCc2ccccc2-c2nnc(-c3cccnc3Cl)o2)cc1 | 11 | 12.5 (≈ 31.4 µM) | 11 | 12.5 (≈ 31.4 µM) | 11 | 12.5 (≈ 31.4 µM) |  |  |  |  |  |  | 11 | 12.5 (≈ 31.4 µM) |  | 
